# Compound activity (PubChem BioAssay)
# IMP-1 inhibitor: IMP-1 metallo-beta-lactamase inhibitors, primary screen, biochemical, epi-absorbance readout, Pseudomonas aeruginosa enzyme | purified IMP-1, nitrocefin hydrolysis, epi-absorbance fluorescence | inhibition, % at 5.6 µM | hit rate 0.45% among 290,000;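 active = inhibition above the mean plus 3 SD of all compounds in the same screening run, cut at about 4.5% in these data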;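 also: 0% = IMP-1 with DMSO and 100% = DMSO wells lacking enzyme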
#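 Test system: recombinant IMP-1 enzyme, purified / Medium: HEPES buffer pH 7.1 with ZnSO4 and Brij 35 / Doses: single dose, 5.6 µM / Times: 25 °C, 15 min preincubation, 25 min reaction / Detection: Epi-absorbance via hydrolysed-nitrocefin quenching of white-plate fluorescence, 480/530 nm, EDTA stop / Evaluation: percent inhibition from optical density relative to buffer-blank wells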
# PABP FP inh: PABP poly(A) RNA binding inhibitors, primary screen, biochemical, fluorescence polarization, uHTS | calls only at 35 µM | AID 2014, 2009 | hit rate 1% among 290,000;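 also: calls also rest on retests at 20 µM and on dose response follow-up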
# Target sequence (P11940 whole entry, looked up): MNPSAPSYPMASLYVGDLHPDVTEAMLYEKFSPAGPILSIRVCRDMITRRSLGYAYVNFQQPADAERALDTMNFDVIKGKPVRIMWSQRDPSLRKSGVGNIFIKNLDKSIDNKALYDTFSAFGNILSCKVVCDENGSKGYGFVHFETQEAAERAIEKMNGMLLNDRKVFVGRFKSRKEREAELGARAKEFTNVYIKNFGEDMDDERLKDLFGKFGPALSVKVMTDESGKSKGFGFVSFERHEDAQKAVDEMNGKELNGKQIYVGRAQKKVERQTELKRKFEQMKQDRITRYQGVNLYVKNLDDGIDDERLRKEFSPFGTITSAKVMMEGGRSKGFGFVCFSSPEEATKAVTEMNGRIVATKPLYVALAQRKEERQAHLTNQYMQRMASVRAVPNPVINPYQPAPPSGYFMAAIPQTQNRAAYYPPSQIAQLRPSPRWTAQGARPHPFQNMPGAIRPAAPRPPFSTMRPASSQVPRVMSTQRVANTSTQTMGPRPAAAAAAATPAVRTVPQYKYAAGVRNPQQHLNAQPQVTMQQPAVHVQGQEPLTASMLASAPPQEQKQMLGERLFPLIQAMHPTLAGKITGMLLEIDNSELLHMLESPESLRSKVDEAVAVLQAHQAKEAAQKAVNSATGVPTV
# eIF4H FP inh: human eIF4H binding inhibitors, primary screen, translation initiation inhibitor project, biochemical, uHTS, fluorescence polarization | inhibition, % at 35 µM | Eukaryotic translation initiation factor 4H (Homo sapiens), Q15056 | hit rate 0.94% among 290,000 | eIF4H fluorescence polarization binding assay;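 also: calls also rest on retests at 20 µM and on dose response follow-up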
# VIM-2 inh: VIM-2 metallo-beta-lactamase inhibitors, primary screen, biochemical, epi-absorbance readout, Pseudomonas aeruginosa enzyme. inhibition, % at 5.6 µM. AID 1527, 2009. hit rate 0.89% among 290,000. purified VIM-2, nitrocefin hydrolysis, epi-absorbance fluorescence;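 active = inhibition above the mean of all tested compounds plus 3 SD, cutoff set per screening run, cut at about 7.5% in these data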;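 also: red hydrolysis product quenches plate fluorescence so inhibitors raise well fluorescence; 0% = enzyme with DMSO and 100% = DMSO without enzyme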
# PABP1 MLLE inh: inhibitors of PABP1 MLLE–PAM2 peptide binding, primary screen, biochemical, fluorescence polarization, FITC-PAM2, GST-MLLE. Polyadenylate-binding protein 1 (Homo sapiens), P11940. inhibition, % at 20 µM. hit rate 0.36% among 360,000. AID 588489, 2011; in the data active = inhibition above about 35%, passing the limit was not always enough;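 also: plate controls were DMSO wells with GST-MLLE for no effect and wells lacking GST-MLLE protein for full effect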
# * marks the source's active call; other numbers are inactive results; i = inactive; ? = inconclusive; / = no result shown; + = active, no number. An excerpt weighted towards active compounds, which were near 2.2% of everything screened. Unless noted, no rule for the calls is given here.
SMILES,IMP-1 inhibitor,PABP FP inh,eIF4H FP inh,VIM-2 inh,PABP1 MLLE inh
CC(C)Oc1ccc(C(=O)NC2(C(F)(F)F)N=C3SCCN3C2=O)cc1 (stereo unspecified),-3.8,i,-7.1,-3.4,46.4*
Cc1ccc(C(NC(=O)c2ccccc2)C(Cl)(Cl)Cl)cc1 (stereo unspecified),-3.2,i,1.3,-3.5,10.0
CC(=Nc1ccccc1)C1=C(O)CSC1=O,0.9,+,34.2*,-2.5,32.0
O=C(NCc1ccco1)c1ccccc1Br,-6.7,i,0.8,-4.5,0.4
Cc1ccc(NC(=O)CCc2nnc3ccc(N4CCC(C)CC4)nn23)nc1,-0.6,/,/,-1.2,-5.5
CCCNC(=O)NC(=O)CSc1nnc(-c2c[nH]c3ccccc23)o1,-2.5,i,-2.2,-1.2,-57.4
CN1C(=O)N(C)c2cccc3cccc1c23,-2.2,i,2.4,9.3*,5.2
Oc1c(N=NC(=S)Nc2ccccc2F)c2ccccc2n1Cc1ccccc1,-1.5,i,10.8,-0.4,9.8
OC(c1ccccc1)c1ncc(-c2cccc(C(F)(F)F)c2)[nH]1 (stereo unspecified),/,/,/,/,5.7
COc1cccc(C(C[N+](=O)[O-])c2c(C)[nH]n(-c3ccccc3)c2=O)c1 (stereo unspecified),1.7,i,-3.0,12.1*,16.4
COc1ccc(CC(=O)OC(C)C(=O)c2ccc(C)cc2)cc1 (stereo unspecified),-0.2,i,2.9,-0.6,8.6
C[C@@]12C(=O)N(CCc3c[nH]c4ccccc34)CC(=O)N1[C@H]1c3ccccc3OC[C@@H]1[C@@H]2c1ccccc1,/,/,/,/,-28.8
Cc1cc(Cl)ccc1NC(=S)NC(C)(C)C,-3.0,i,-2.1,-4.7,39.9*
CCOC(=O)/C(=C\C=C1/Sc2cc(OCC)c(OCC)cc2N1CC)C(C)=O,4.8*,i,?,3.0,i
O=C(COC(=O)CCC(=O)c1cccs1)NC(=O)c1ccc(OC(F)F)cc1,4.8*,i,-15.0,-2.2,0.3
CCCc1cc(=O)n(-c2nc3ccccc3s2)[nH]1,-1.8,i,19.6,-2.1,8.0
C=CCOc1ccc(/C=N/NC(=O)C(=O)Nc2ccccn2)cc1OC,-0.2,i,3.4,0.0,-3.1
Cc1cc(-c2ccc(S(=O)(=O)N3CCN(c4ccccc4F)CC3)s2)on1,-0.8,i,-16.0,-0.6,-5.6
CNc1nnc(-c2ccc(C)cc2)c2ccccc12,-2.6,i,2.2,3.0,4.4
NC(=O)c1sc(=S)n2c1[nH]c(=O)c1sccc12,-1.4,i,3.6,8.2*,12.2
CN(C)CCCNc1c2ccccc2nc2ccccc12,-1.1,i,2.8,12.1*,4.3
Cn1c2ccccc2c2nnc(SCc3nnc(-c4ccccc4)o3)nc21,-1.6,+,-9.1,-1.7,/
O=CNn1cnc2c(oc3nc(-c4ccccc4)cc(-c4ccco4)c32)c1=O,-3.6,i,51.1*,-2.0,-1.5
CCCc1cc(NCCN(C)C)n2c(nc3ccccc32)c1C#N,-4.2,i,11.3,8.3*,2.3
CC(NC(=O)CSC1=NCCS1)c1ccccc1 (stereo unspecified),-4.0,i,-11.9,-3.2,45.7*
SMILES,IMP-1 inhibitor,PABP FP inh,eIF4H FP inh,VIM-2 inh,PABP1 MLLE inh
O=C(NCSc1ccccc1)c1ccccc1,/,/,/,/,41.7*
CN(C)c1ccc(-c2nnc(-c3ccc(S(=O)(=O)C(F)F)cc3)o2)cc1,-1.5,+,67.6*,-2.2,-63.1
O=C1COc2ccc(C(=O)COC(=O)c3ccc(F)cc3Cl)cc2N1,/,/,/,/,-10.4
Cc1ccc(NC(=S)NC2CCCCC2)cc1S(=O)(=O)N(C)C,-1.8,i,-5.5,-2.5,21.0
O=C(COc1ccccc1)Nc1nc(-c2ccncc2)cs1,-3.1,i,-10.2,-4.3,35.0*
C(=C\c1ccccc1)/CN1CCN(C(CCc2ccccc2)c2nnnn2C2CCCC2)CC1 (stereo unspecified),/,/,/,/,1.0
O=C1/C(=C/c2ccc(O)cc2)SC(=S)N1CC1CCCO1 (stereo unspecified),0.7,+,96.5,1.4,-128.0
Cc1nc(N)c2c(Cc3cccc4ccccc34)nn(C(C)(C)C)c2n1,/,/,/,/,5.2
CC[N+](C)(CC)CC(O)COCC1COc2ccccc2O1 (stereo unspecified),-3.1,i,-5.8,-1.3,-139.2
